Results reported in article PMC3846175 (Bioorganic & medicinal chemistry, 2013).
Values joined by “and” are separate entries in the source; they are usually repeats but may differ in a detail not shown here. Equal entries are not always repeated. Structures can show the parent of a compound that is named as a salt. Where two headings read alike, the source gives them in different places.

Legend:
T. b. r. STIB900 [1] = details: mouse, ref [10], [14], [16], [23], cited from earlier work
T. b. brucei GVR35 [2] = details: mouse; po 100 mg/kg for 5 days; ref [5]; cited from earlier work
[3] = test system: Trypanosoma brucei rhodesiense STIB900; details: read-out: T. b. r. IC50; strain STIB900; comparator data; ref [10], [16]; cited from earlier work
Plasmodium falciparum K1 [4] = details: read-out: P. f. IC50; strain K1; comparator data; ref [10], [16]; cited from earlier work
T. b. r. STIB900 [5] = experiment: T. b. r. STIB900 acute mouse model; format: in vivo, Trypanosoma brucei rhodesiense
poly(dA-dT)2 = experiment: Thermal melting; format: binding
T. b. brucei GVR35 [6] = experiment: T. b. brucei GVR35 CNS mouse model; format: in vivo, Trypanosoma brucei brucei
How it was run: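 Second-stage (CNS) infection model in mice with T. b. brucei GVR35. The test compound was given orally at 100 mg/kg for 5 days, and a 10-day course was also run. The comparator was diminazene, given as a single 40 mg/kg intraperitoneal dose. Survival was the endpoint. Protocols were approved by the Canton Basel-Stadt veterinary authorities.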

Plasmodium falciparum K1 [7] = experiment: In vitro assay with P. f. K1 strain; format: cell-based; details: IC50 ratio
[8] = po 100 mg/kg for 5 days, 100 mg/kg

N=C(N)c1ccc(-c2ccc(-c3ccc(C(=N)N)cc3)o2)cc1 [2a, furamidine]
Cures (mice that survive and are parasite free for 60 days) (T. b. r. STIB900 [1]; ip 5 mg/kg daily for 4 days): 1/4 | Survival (average days of survival) (T. b. r. STIB900 [1]; ip 5 mg/kg daily for 4 days): >46 days | Cures (mice that survive and are parasite free for 60 days) (T. b. r. STIB900 [1]; ip 20 mg/kg daily for 4 days): 3/4 | Survival (average days of survival) (T. b. r. STIB900 [1]; ip 20 mg/kg daily for 4 days): >57.75 days

N=C(NO)c1ccc(-c2ccc(-c3ccc(/C(N)=N\O)cc3)o2)cc1 [2b]
Cures (mice that survive and are parasite free for 60 days) (T. b. r. STIB900 [1]; po 100 mg/kg daily for 4 days, 100 mg/kg): no cure and 0/4

CONC(=N)c1ccc(-c2ccc(-c3ccc(C(=N)NOC)cc3)o2)cc1 [2c, pafuramidine]
Cures (mice that survive and are parasite free for 60 days) (T. b. r. STIB900 [1]; po 10 mg/kg daily for 4 days): 4/4 | Survival (average days of survival) (T. b. r. STIB900 [1]; po 10 mg/kg daily for 4 days): >60 days | Cures (mice that survive and are parasite free for 60 days) (T. b. r. STIB900 [1]; po 25 mg/kg daily for 4 days): 4/4 | Survival (average days of survival) (T. b. r. STIB900 [1]; po 25 mg/kg daily for 4 days): >60 days | MSD (mean survival days) (T. b. brucei GVR35 [2]): >167.8 days | No. of mice cured (survival >180 days without parasitemia relapse) (T. b. brucei GVR35 [2]): 3/5

N=C(N)c1ccc(-c2ccc(-c3ccc(C(=N)N)cn3)o2)cc1 [3a]
IC50 [3]: 6.5 nM | IC50 (Plasmodium falciparum K1 [4]): 6.5 nM | Cures (mice that survive and are parasite free for 60 days) (T. b. r. STIB900 [1]; ip 5 mg/kg daily for 4 days): 3/4 | Survival (average days of survival) (T. b. r. STIB900 [1]; ip 5 mg/kg daily for 4 days): >54.5 days | Cures (mice that survive and are parasite free for 60 days) (T. b. r. STIB900 [1]; ip 20 mg/kg daily for 4 days): 4/4 | Survival (average days of survival) (T. b. r. STIB900 [1]; ip 20 mg/kg daily for 4 days): >60 days

CO/N=C(\N)c1ccc(-c2ccc(-c3ccc(/C(N)=N/OC)cn3)o2)cc1 [3c]
Cures (mice that survive and are parasite free for 60 days) (T. b. r. STIB900 [1]; po 25 mg/kg daily for 4 days): 4/4 | Survival (average days of survival) (T. b. r. STIB900 [1]; po 25 mg/kg daily for 4 days): >60 days | MSD (mean survival days) (T. b. brucei GVR35 [2]): >180 days | No. of mice cured (survival >180 days without parasitemia relapse) (T. b. brucei GVR35 [2]): 5/5

N=C(N)c1ccc(-c2ccc(-c3ccc(C(=N)N)cn3)o2)nc1 [4a]
IC50 [3]: 21 nM | IC50 (Plasmodium falciparum K1 [4]): 83 nM | Cures (mice that survive and are parasite free for 60 days) (T. b. r. STIB900 [1]; ip 5 mg/kg daily for 4 days): 3/4 | Survival (average days of survival) (T. b. r. STIB900 [1]; ip 5 mg/kg daily for 4 days): >49.5 days | Cures (mice that survive and are parasite free for 60 days) (T. b. r. STIB900 [1]; ip 20 mg/kg daily for 4 days): 4/4 | Survival (average days of survival) (T. b. r. STIB900 [1]; ip 20 mg/kg daily for 4 days): >60 days

CO/N=C(\N)c1ccc(-c2ccc(-c3ccc(/C(N)=N/OC)cn3)o2)nc1 [4c]
Cures (mice that survive and are parasite free for 60 days) (T. b. r. STIB900 [1]; po 25 mg/kg daily for 4 days): 2/4 | Survival (average days of survival) (T. b. r. STIB900 [1]; po 25 mg/kg daily for 4 days): >42 days | MSD (mean survival days) (T. b. brucei GVR35 [2]): >180 days | No. of mice cured (survival >180 days without parasitemia relapse) (T. b. brucei GVR35 [2]): 5/5

N=C(N)c1ccc(-c2cncc(-c3ccc(C(=N)N)cc3F)n2)c(F)c1 [15b, 2,6-Di-(4′-amidino-2′-fluorophenyl)pyrazine hydrochloride]
Cures (mice that survive and are parasite free for 60 days) (T. b. r. STIB900 [5]; ip 5 mg/kg daily for 4 days): no cures

N=C(N)c1ccc(-c2cncc(-c3ccc(C(=N)N)cn3)n2)cc1 [19a, 2-(4′-amidinophenyl)-6-(5′-amidinopyridin-2′-yl)pyrazine hydrochloride]
Decrease in ΔTm value relative to parent compound 10 (poly(dA-dT)2): 2 °C

N=C(N)c1ccc(-c2cncc(-c3ccc(C(=N)N)cn3)n2)nc1 [23a, 2,6-Di-(5′-amidinopyridin-2′-yl)pyrazine hydrochloride]
Decrease in ΔTm value relative to parent compound 10 (poly(dA-dT)2): 3.9 °C

N=C(N)c1ccc(-c2cncc(-c3ccc(C(=N)N)nc3)n2)cn1 [23b, 2,6-Di-(2′-amidinopyridin-5′-yl)pyrazine hydrochloride]
Decrease in ΔTm value relative to parent compound 10 (poly(dA-dT)2): 3.0 °C

N/C(=N\O)c1ccc(-c2cncc(-c3ccc(/C(N)=N\O)nc3)n2)cn1 [24b, 2,6-Di-(2′-N-hydroxyamidinopyridin-5′-yl)pyrazine hydrochloride]
Cures (mice that survive and are parasite free for 60 days) (T. b. r. STIB900 [5]; po 25 mg/kg daily for 4 days): cures of all mice | MSD (mean survival days) (T. b. brucei GVR35 [6]; po 100 mg/kg for 5 days): 67.2 days | No. of mice cured (survival >180 days without parasitemia relapse) (T. b. brucei GVR35 [6]; [8]): not curative and 0/5

CO/N=C(\N)c1ccc(-c2cncc(-c3ccc(/C(N)=N\OC)cn3)n2)nc1 [25a, 2,6-Di-(5′-N-methoxyamidinopyridin-2′-yl)pyrazine hydrochloride]
MSD (mean survival days) (T. b. brucei GVR35 [6]; po 100 mg/kg for 5 days): 95.2 days | No. of mice cured (survival >180 days without parasitemia relapse) (T. b. brucei GVR35 [6]; [8]): not curative and 0/5

N=C(N)c1ccc(-c2cnc(-c3ccc(C(=N)N)cc3)cn2)cc1 [compound 6]
IC50 [3]: 18 nM | IC50 (Plasmodium falciparum K1 [4]): 0.4 nM | Cures (mice that survive and are parasite free for 60 days) (T. b. r. STIB900 [1]; ip 5 mg/kg daily for 4 days, 5 mg/kg): no cure and 0/4

N=C(N)c1ccc(-c2cncc(-c3ccc(C(=N)N)cc3)n2)cc1 [compound 10, 2,6-Di-(4′-amidinophenyl)pyrazine hydrochloride]
Fold less potent than 6 against P. f. (Plasmodium falciparum K1 [7]): 25 fold

N/C(=N\O)c1ccc(-c2cncc(-c3ccc(/C(N)=N/O)cc3)n2)cc1 [compound 11, 2,6-Di-(4′-N-hydroxyamidinophenyl)pyrazine hydrochloride]
Cures (mice that survive and are parasite free for 60 days) (T. b. r. STIB900 [5]; po 25 mg/kg daily for 4 days): cures of all mice | No. of mice cured (survival >180 days without parasitemia relapse) (T. b. brucei GVR35 [6]; [8]): no cures and 0/5

CO/N=C(\N)c1ccc(-c2cncc(-c3ccc(/C(N)=N\OC)cc3)n2)cc1 [compound 12, 2,6-Di-(4′-N-methoxyamidinophenyl)pyrazine hydrochloride]
No. of mice cured (survival >180 days without parasitemia relapse) (T. b. brucei GVR35 [6]; po 100 mg/kg for 5 days): 2/5 | No. of mice cured (survival >180 days without parasitemia relapse) (T. b. brucei GVR35 [6]; po 100 mg/kg for 10 days): 3/4
